Assay results of several laboratories.
Each line is one published result; the experiments were not run side by side.
Action: inhibitor
DPP4: Dipeptidyl peptidase 4 (DPP4, Homo sapiens, UniProt P27487)
CDK9 with cyclin T1: Cyclin-dependent kinase 9, with cyclin T1 (CDK9, Homo sapiens, UniProt P50750)
APOBEC3G: DNA dC->dU-editing enzyme APOBEC-3G (APOBEC3G, Homo sapiens, UniProt Q9HC16)
ACHE: Acetylcholinesterase (ACHE, Homo sapiens, UniProt P22303)

Structure (SMILES)	target	assay	system	conditions	IC50 [µM]
CC(C)[C@H](N)C(=O)N1CCC[C@H]1C(=O)N[C@H](C(=O)N1CCC[C@H]1C(=O)N[C@H](C(=O)O)C(C)C)C(C)C	DPP4	enzyme activity, absorbance		pH 8	59.1
COc1c(-c2ccccc2)oc2c(ccc3occc32)c1=O	CDK9 with cyclin T1	enzyme activity, ADP detection			> 100
Cc1cc(C)nc(Nc2ncc(C(=O)NCCc3c(C)[nH]c4ccccc34)cn2)c1	Cytochrome P450 2C8 (CYP2C8, Homo sapiens, UniProt P10632)	enzyme activity	human, liver microsomes		4
CSCC[C@H](NC(=O)[C@H](Cc1c[nH]cn1)NC(=O)[C@H](Cc1c[nH]cn1)NC(=O)[C@@H](N)CCCCN)C(=O)N[C@@H](Cc1ccc(O)cc1)C(=O)N[C@H](C(=O)N[C@@H](CO)C(=O)NCC(=O)N[C@@H](CCCCN)C(=O)N[C@@H](C)C(=O)N[C@@H](CCCNC(=N)N)C(=O)NCC(=O)N[C@@H](Cc1c[nH]c2ccccc12)C(=O)N[C@@H](Cc1ccccc1)C(=O)O)C(C)C	APOBEC3G	enzyme activity		pH 7.4	80
COc1c(-c2ccc3c(c2)OCO3)oc2c(ccc3occc32)c1=O	CDK9 with cyclin T1	enzyme activity, ADP detection			38.4
CC(C)[C@H](N)C(=O)N1CCC[C@H]1C(=O)N[C@H](C(=O)N1CCC[C@H]1C(=O)N[C@@H](CCC(N)=O)C(=O)O)C(C)C	DPP4	enzyme activity, absorbance		pH 8	112
CC[C@H](C)[C@H](N)C(=O)N[C@@H](Cc1c[nH]cn1)C(=O)N[C@@H](CC(C)C)C(=O)N[C@@H](Cc1ccc(O)cc1)C(=O)N[C@@H](Cc1ccc(O)cc1)C(=O)N[C@@H](Cc1ccccc1)C(=O)N[C@@H](CC(=O)O)C(=O)O	APOBEC3G	enzyme activity		pH 7.4	110
CC[C@H]1NC(=O)[C@@H]2CSC(=N2)[C@@H](Cc2ccccc2)N(C)C(=O)[C@@H]2CCCN2C(=O)[C@H](C(C)C)N(C)C(=O)[C@H](Cc2ccccc2)OC(=O)[C@H](C)[C@@H](C)NC(=O)[C@@H]([C@@H](C)O)NC(=O)[C@@H](CC(C)C)N(C)C(=O)[C@@H]2CSC1=N2	DPP4	enzyme activity			347
C[C@H]1CN(c2n[nH]c3nc(N[C@H]4CC[C@H](NS(=O)(=O)CCC(F)(F)F)CC4)ncc23)CCO1	Cyclin-dependent kinase 9 (CDK9, Homo sapiens, UniProt P50750)	cell-free assay, chemoproteomics		lysate	> 20
C=CCn1c2cc(OC(=O)CCCCN3CCN(Cc4ccccc4F)CC3)ccc2c2ccnc(C)c21	ACHE	enzyme activity, Ellman			0.15
CC[C@H](C)[C@H](N)C(=O)N1CCC[C@H]1C(=O)N[C@H](C(=O)N1CCC[C@H]1C(=O)N[C@H](C(=O)O)[C@@H](C)CC)C(C)C	DPP4	enzyme activity, absorbance		pH 8	57
CC(C)C[C@@H]1C(=O)N[C@H]([C@@H](C)O)C(=O)N[C@H](C)[C@@H](C)C(=O)O[C@@H](Cc2ccccc2)C(=O)N(C)[C@@H](C(C)C)C(=O)N2CCC[C@H]2C(=O)N(C)[C@H](Cc2ccccc2)C2=N[C@@H](CS2)C(=O)N[C@H](C)C2=N[C@@H](CS2)C(=O)N1C	DPP4	enzyme activity			164
CC[C@H](C)[C@H](NC(=O)[C@@H]1CCCN1C(=O)[C@@H](NC(=O)[C@@H]1CCCN1C(=O)[C@@H](N)C(C)C)C(C)C)C(=O)O	DPP4	enzyme activity, absorbance		pH 8	103
C=CCn1c2cc(OC(=O)CCCCN3CCN(Cc4cccc(C)c4)CC3)ccc2c2ccnc(C)c21	ACHE	enzyme activity, Ellman			0.0358
